One series addresses T1, Cytochrome P450 2C8 (Homo sapiens, UniProt P10632).
T1 sequence (P10632 whole entry): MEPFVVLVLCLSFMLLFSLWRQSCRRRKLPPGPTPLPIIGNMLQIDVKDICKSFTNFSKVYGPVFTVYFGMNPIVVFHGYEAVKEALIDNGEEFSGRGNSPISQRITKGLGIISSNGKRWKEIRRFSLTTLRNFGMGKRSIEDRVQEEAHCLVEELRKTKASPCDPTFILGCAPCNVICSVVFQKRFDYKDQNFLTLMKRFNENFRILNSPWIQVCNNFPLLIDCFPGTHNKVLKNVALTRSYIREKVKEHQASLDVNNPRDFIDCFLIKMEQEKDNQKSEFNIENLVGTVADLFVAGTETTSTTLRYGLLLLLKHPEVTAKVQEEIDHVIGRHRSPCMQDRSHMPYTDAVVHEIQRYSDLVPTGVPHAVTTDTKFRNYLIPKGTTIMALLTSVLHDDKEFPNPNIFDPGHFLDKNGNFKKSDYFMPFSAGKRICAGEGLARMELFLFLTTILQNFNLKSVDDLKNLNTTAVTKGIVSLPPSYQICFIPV
As to the kind of experiment: Inhibition of CYP2C8 in human liver microsomes. Format: ADME, Microsome. In a few lines: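 Human liver microsome CYP2C8 inhibition with taxol as substrate and montelukast as positive control; IC50 reported.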
(Liver microsomes are vesicles of endoplasmic reticulum, rich in cytochrome P450 enzymes.)

The target of a further series is Cytochrome P450 2C9 (Homo sapiens, UniProt P11712). As to the kind of experiment: Inhibition of CYP2C9 in human liver microsomes. Format: ADME, Microsome.
Sequence of Cytochrome P450 2C9 (P11712 whole entry): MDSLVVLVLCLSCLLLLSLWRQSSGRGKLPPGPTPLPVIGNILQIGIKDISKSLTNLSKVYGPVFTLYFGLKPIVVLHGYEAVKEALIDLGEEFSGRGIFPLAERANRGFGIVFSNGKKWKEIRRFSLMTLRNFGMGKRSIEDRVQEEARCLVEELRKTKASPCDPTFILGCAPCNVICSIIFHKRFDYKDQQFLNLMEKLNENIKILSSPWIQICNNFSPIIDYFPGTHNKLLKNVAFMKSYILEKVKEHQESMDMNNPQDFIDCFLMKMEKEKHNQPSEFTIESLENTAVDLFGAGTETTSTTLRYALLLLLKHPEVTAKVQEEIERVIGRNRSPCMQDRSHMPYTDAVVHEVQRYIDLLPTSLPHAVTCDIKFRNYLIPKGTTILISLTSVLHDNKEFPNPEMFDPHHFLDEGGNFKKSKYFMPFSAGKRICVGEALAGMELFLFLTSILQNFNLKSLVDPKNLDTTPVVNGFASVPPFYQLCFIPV
Series [1] is described as follows: Oral bioavailability in mouse at 2 mg/kg, po. Format: ADME, organism-based. The following applies: in vivo. In a few lines:
(§1)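 Mouse PK. Intravenous dose 1 mg/kg and oral dose 2 mg/kg, both given in DMSO/PEG400/water (5:40:55 v:v:v).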

Series [2] can be described thus: Clearance in mouse at 1 mg/kg, iv or 2 mg/kg, po. The following applies: in vivo. Format: ADME, organism-based. In outline: as §1
Series [3] in a line: Volume of distribution at steady state in mouse at 1 mg/kg, iv or 2 mg/kg, po. Type of series: ADME, organism-based. The settings on record: in vivo, read-out: Vdss. In outline:
as §1

The nature of series [4]: Cmax in mouse at 1 mg/kg, iv or 2 mg/kg, po. Type of series: ADME, organism-based. The settings on record: in vivo. In a few lines:
as §1

Series [5] in a line: Half life in mouse at 1 mg/kg, iv or 2 mg/kg, po. The following applies: in vivo. Type of series: ADME, organism-based. In outline:
as §1

Series [6] concerns Mus musculus. Description: Drug level in mouse at 10 mg/kg, po. The following applies: read-out: Activity, in vivo.
The test system of series [7] is Mus musculus. As to the kind of experiment: Reduction of plasma free fatty acid levels in po dosed mouse after 15 mins. Type of series: functional, organism-based. The settings on record: for ED50: po. In outline:
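Mice dosed orally. Plasma free fatty acids and plasma compound level both measured at 15 min post-dosing.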

Series [8] in a line: Plasma concentration in mouse at 3 mg/kg, ip after 5 mins.
Another series deals with Adipocyte. Description: Inhibition of lipolysis in human adipocytes. Format: functional, cell-based. In a few lines:
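Inhibition of lipolysis in human adipocytes, read as reduction of free fatty acid release.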

The target in series [9] is T2, Hydroxycarboxylic acid receptor 2 (Mus musculus, UniProt Q9EP66). As to the kind of experiment: Displacement of [3H]niacin from mouse GPR109A.
T2 sequence (Q9EP66 whole entry): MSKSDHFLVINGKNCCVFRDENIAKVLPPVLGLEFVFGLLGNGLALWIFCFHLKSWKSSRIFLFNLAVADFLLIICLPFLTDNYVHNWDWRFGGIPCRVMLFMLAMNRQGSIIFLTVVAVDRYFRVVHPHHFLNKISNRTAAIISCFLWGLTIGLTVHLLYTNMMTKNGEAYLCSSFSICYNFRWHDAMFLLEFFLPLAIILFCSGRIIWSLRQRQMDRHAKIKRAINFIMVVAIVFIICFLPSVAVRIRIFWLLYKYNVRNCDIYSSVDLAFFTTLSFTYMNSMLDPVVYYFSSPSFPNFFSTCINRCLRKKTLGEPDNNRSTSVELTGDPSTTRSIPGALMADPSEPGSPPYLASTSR
For series [10], the target named is T2, Hydroxycarboxylic acid receptor 2. As to the kind of experiment: Agonist activity at mouse GPR109A by [35S]GTP-gamma-S binding assay. Format: functional. (In general: GTPγS resists hydrolysis and so accumulates on activated G proteins.)
In series [11] the test system is Mus musculus. Description: Vasodilation effect in mouse ear at 100 mg/kg, ip. Type of series: functional, organism-based. Also on record: dose 100 mg/kg. In a few lines: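 Flushing model in mice. Compound given i.p. in 5% DMSO/40% PEG400/55% water. Vasodilation read as the change in ear blood perfusion by laser Doppler flowmetry.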
Series [12] in a line: Plasma concentration in mouse at 100 mg/kg, ip after 15 mins. Format: ADME, organism-based. Also on record: dose 100 mg/kg, route intraperitoneal. In a few lines:
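After an i.p. dose in the mouse ear vasodilation study, plasma compound level measured at 15 min post-dose.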

A short description of series [13]: Therapeutic index, ratio of vasodilating effect to IC50 for FFA reduction in mouse. Type of series: organism-based. The following applies: in vivo. In a few lines:
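Mouse ear vasodilation (flushing) measured as the change in blood perfusion by laser Doppler flowmetry after i.p. dosing in 5% DMSO/40% PEG400/55% water, with plasma drug level taken post-dose. Plasma FFA reduction was measured after p.o. dosing, with compound and FFA plasma levels at 15 min. TI = minimum plasma level inducing flushing ÷ in vivo IC50 for FFA reduction.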

Nine compounds from ChEMBL document CHEMBL1138322 (J Med Chem, 2007) can be followed below.

Calls of active or inactive are those of the source. The rule behind the calls is not given here.

The IC50 is the midpoint of a concentration-inhibition curve. Low values mean higher potency, high ones lower potency. A word on the bioavailability: it is dose-corrected exposure relative to a reference, in per cent. A low value points to poor availability. By Cmax is commonly meant the maximum level reached in the sampled fluid or tissue. As a reminder, the half-life is how long it takes for the measured level to halve. For `O=C(CCc1cnc(-c2ccc(O)cc2Cl)s1)Nc1ccccc1C(=O)O`, the half-maximal inhibitory concentration (IC50) was determined as 1.2 µM against Cytochrome P450 2C8 and 2.8 µM against Cytochrome P450 2C9. Besides, the bioavailability in series [1] was found to be 37%. Besides, the clearance in series [2] was determined as 7.3 mL/min/kg. Also, the Vd in series [3] worked out at 0.37 L/kg. This compound displayed a Cmax in series [4] of 2100 nM. For the same compound, the half-life in series [5] is 96 min.

By ED50 is commonly meant the dose that gives a 50% effect, or the effect in half of the subjects. `O=C(O)c1cccnc1` [NIACIN]: the concentration in the series with Mus musculus [6] came out at 20 µM. For the same compound, it took a dose of 8 mg/kg to reach the 50% effect level with Mus musculus [7] (ED50). This compound came in with a concentration at 5 min in series [8] of 18 µM.

Usually EC50 stands for the concentration at which the effect is half-maximal. The low end stands for an effect from little substance, the high end for a need for much substance. Consider `O=C(CCc1nc(-c2ccc(O)cc2)no1)Nc1ccccc1C(=O)O`, for which the results for the IC50 (in the series on Adipocyte; in series [9]; in the series on Mus musculus [7]) were 30 nM, 460 nM and 6.9 µM, respectively. Also, it took 1600 nM to reach a half-maximal effect in series [10] (EC50). This compound yielded an ED50 with Mus musculus [7] of 9 mg/kg. In the series on Mus musculus [11], the result was inactive. For the same compound, the concentration at […] in series [12] was 490 µM. Further, the selectivity ratio in series [13] was greater than 70. The same compound came in with a bioavailability in series [1] of 6%. The clearance in series [2] turned out to be 34 mL/min/kg. Also, the Vd in [3] stood at 1.66 L/kg. The same compound gave a Cmax in [4] of 120 nM. In series [5], this compound gave a half-life of 78 min.

With `O=C(CCc1ccc(-c2ccc(O)cn2)cc1)Nc1ccccc1C(=O)O`, the IC50 against Cytochrome P450 2C8 worked out at 8.9 µM; against Cytochrome P450 2C9 it was 1.6 µM. In series [1], this compound came in with a bioavailability of 57%. The compound also displayed a clearance in series [2] of 0.38 mL/min/kg. In series [3], the Vd is 0.11 L/kg. This compound also yielded a Cmax in [4] of 5000 nM. In series [5], this compound showed a half-life of 318 min.

On to `O=C(CCc1cnc(-c2ccc(O)cn2)s1)Nc1ccccc1C(=O)O`, for which the IC50 against Cytochrome P450 2C8 amounted to 20.3 µM; against Cytochrome P450 2C9 it was 5.7 µM. The bioavailability in [1] was determined as 27%. In series [2], this compound showed a clearance of 8.5 mL/min/kg. Moreover, the Vd in series [3] worked out at 0.62 L/kg. This compound showed a Cmax in [4] of 520 nM. The half-life in series [5] is 132 min.

Consider `O=C(CCc1ncc(-c2ccc(O)cn2)s1)Nc1ccccc1C(=O)O`, for which the figures for the IC50 against Cytochrome P450 2C8 and at Cytochrome P450 2C9 were 9.3 µM and 4.2 µM, respectively.

Consider `O=C(CCc1nc(-c2ccc(O)cn2)no1)Nc1ccccc1C(=O)O`, for which the figures for the IC50 in the series with Adipocyte, against Cytochrome P450 2C8 and against Cytochrome P450 2C9 were 5 nM, greater than 100 µM and greater than 100 µM, respectively.

Consider `Cc1c(CCC(=O)Nc2ccccc2C(=O)O)cnn1-c1ccc(O)cc1`, for which the IC50 with Adipocyte is 40 nM; on Cytochrome P450 2C8, 19 µM; at Cytochrome P450 2C9, 15 µM. The compound also registered a bioavailability in series [1] of 2.5%. This compound had a clearance in series [2] of 26 mL/min/kg. Moreover, the Vd in [3] was found to be 0.88 L/kg. In addition, the highest level in series [4] (Cmax) was 30 nM. The compound further had a half-life in series [5] of 66 min.

On to `O=C(CCc1ccc(-c2ccc(O)cc2Cl)cc1)Nc1ccccc1C(=O)O`, for which the IC50 against Cytochrome P450 2C8 and against Cytochrome P450 2C9 was less than 0.4 µM each time. In addition, the bioavailability in [1] is 5%. The same compound yielded a clearance in [2] of 18 mL/min/kg. Further, in series [3], the Vd was 0.35 L/kg. Also, in series [4], the concentration peaked (Cmax) at 960 nM. This compound also showed a half-life in series [5] of 120 min.
